Laboratory results from ChEMBL document CHEMBL5661979, “Pharmacological inhibition of BMK1 suppresses tumor growth through promyelocytic leukemia protein” (Cancer Cell, 2010).

What was measured:
[1] = Toxicity in C57Bl/6 mouse assessed as effect on total bilirubin level at 50 mg/kg, ip for 14 days (reference value: 0.3 mg/dl); assay type: organism-based; settings: in vivo, 336 h, time 14 day
[2] = target: Calcium/calmodulin-dependent protein kinase type 1D (Homo sapiens, UniProt Q8IU85); experiment: Inhibition of CAMK1d in human HeLa cells lysate at 2 uM pre incubated for 15 mins followed by ATP acyl phosphate probe addition and measured after 10 mins by LC-MS/MS analysis relative to control; assay type: subcellular; settings: time 25.0 min
Calcium/calmodulin-dependent protein kinase type 1D, sequence (Q8IU85 whole entry, looked up, the tested form may be a part): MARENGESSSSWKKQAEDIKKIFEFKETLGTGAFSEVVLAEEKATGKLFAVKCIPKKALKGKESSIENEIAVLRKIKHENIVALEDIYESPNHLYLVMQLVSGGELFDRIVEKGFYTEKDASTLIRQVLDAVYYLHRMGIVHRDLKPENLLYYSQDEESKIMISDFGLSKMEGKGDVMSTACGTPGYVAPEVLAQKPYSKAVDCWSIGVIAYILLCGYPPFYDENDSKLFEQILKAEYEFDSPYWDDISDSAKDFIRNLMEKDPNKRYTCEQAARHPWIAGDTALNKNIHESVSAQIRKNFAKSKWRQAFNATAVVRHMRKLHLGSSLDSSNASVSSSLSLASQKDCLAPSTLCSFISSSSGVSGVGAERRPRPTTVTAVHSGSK
Outline: (§1)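 KiNativ-type profiling in HeLa lysate (5 mg/mL total protein). Lysate preincubated 15 min with inhibitor at 50, 10, 2, 0.8 or 0 μM, then ATP or ADP acylphosphate probe added (5 μM final) for 10 min. Reaction stopped with urea and analysed by targeted MS, using up to four fragment ions per kinase peptide-probe conjugate. % inhibition calculated against untreated lysate. Duplicate reactions.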

[3] = target: T1, Serine/threonine-protein kinase Sgk3 (Homo sapiens) (UniProt Q96BR1); experiment: Inhibition of SGK3 in human HeLa cells lysate at 10 uM pre incubated for 15 mins followed by ATP acyl phosphate probe addition and measured after 10 mins by LC-MS/MS analysis relative to control; assay type: subcellular; settings: time 25.0 min
T1 sequence (whole entry): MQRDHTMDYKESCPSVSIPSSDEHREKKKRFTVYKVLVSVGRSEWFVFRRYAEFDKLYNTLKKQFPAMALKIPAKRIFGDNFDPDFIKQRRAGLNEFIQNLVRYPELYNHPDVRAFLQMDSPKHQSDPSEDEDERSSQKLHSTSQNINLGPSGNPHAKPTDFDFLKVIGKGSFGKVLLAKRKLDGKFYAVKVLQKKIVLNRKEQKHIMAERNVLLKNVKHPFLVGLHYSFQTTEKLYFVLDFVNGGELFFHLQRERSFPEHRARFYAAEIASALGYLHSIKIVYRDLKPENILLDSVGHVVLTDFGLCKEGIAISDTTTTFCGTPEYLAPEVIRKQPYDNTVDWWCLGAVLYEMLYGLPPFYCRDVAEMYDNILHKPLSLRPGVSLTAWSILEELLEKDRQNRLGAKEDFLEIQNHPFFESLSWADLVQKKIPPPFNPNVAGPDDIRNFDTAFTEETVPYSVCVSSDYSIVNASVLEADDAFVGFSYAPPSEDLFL

[4] = target: Ribosomal protein S6 kinase alpha-3 (Homo sapiens, UniProt P51812); experiment: Inhibition of RSK2 domain 1 in human HeLa cells lysate at 50 uM pre incubated for 15 mins followed by ADP acyl phosphate probe addition and measured after 10 mins by LC-MS/MS analysis relative to control; assay type: subcellular; settings: time 25.0 min
Ribosomal protein S6 kinase alpha-3, sequence (P51812 whole entry, the tested form may be a part): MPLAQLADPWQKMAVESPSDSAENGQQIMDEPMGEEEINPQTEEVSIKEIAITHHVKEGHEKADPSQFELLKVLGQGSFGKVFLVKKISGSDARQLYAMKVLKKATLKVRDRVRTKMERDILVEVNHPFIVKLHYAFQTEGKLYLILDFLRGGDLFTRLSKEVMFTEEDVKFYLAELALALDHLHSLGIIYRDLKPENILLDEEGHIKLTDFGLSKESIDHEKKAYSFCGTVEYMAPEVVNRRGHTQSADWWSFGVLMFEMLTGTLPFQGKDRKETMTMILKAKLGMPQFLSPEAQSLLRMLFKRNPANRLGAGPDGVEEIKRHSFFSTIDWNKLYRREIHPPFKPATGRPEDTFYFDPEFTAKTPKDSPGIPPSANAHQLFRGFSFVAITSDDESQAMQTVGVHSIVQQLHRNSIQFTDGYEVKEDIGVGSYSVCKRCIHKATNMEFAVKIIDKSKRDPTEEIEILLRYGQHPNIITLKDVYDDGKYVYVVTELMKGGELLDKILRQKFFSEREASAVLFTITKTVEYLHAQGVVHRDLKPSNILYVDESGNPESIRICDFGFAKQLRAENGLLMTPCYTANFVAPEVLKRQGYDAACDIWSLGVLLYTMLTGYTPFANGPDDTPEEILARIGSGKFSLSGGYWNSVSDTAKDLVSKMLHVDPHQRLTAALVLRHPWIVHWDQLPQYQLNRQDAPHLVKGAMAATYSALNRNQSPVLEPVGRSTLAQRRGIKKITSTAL

RPS6KA1/RPS6KA2/RPS6KA3 = RPS6KA1/RPS6KA2/RPS6KA3 (Homo sapiens, UniProt P51812+Q15349+Q15418); experiment: Inhibition of RSK1/RSK2/RSK3 domain 1 in human HeLa cells lysate pre incubated for 15 mins followed by ADP acyl phosphate probe addition and measured after 10 mins by LC-MS/MS analysis; assay type: subcellular
[5] = target: Calcium/calmodulin-dependent protein kinase type II subunit gamma (Homo sapiens, UniProt Q13555); experiment: Inhibition of CAMK2g in human HeLa cells lysate at 2 uM pre incubated for 15 mins followed by ADP acyl phosphate probe addition and measured after 10 mins by LC-MS/MS analysis relative to control; assay type: subcellular; settings: time 25.0 min; outline: as §1
Calcium/calmodulin-dependent protein kinase type II subunit gamma, sequence (Q13555 whole entry, the tested form may be a part): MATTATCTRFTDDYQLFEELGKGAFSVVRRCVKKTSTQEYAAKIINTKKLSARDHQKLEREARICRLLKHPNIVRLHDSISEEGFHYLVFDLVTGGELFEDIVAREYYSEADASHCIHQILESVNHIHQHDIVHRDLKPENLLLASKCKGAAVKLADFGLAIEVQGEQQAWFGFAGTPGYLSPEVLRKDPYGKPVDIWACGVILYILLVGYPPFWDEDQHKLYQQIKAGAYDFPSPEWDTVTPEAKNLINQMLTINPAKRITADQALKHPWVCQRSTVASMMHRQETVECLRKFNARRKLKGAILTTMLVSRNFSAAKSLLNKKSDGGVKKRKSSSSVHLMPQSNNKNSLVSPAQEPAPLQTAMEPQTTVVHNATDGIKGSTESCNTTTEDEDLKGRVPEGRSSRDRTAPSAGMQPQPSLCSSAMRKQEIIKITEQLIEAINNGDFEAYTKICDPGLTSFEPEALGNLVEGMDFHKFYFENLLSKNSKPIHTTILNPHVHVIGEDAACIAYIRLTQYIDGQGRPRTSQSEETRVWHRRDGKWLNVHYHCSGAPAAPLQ

[6] = target: Ribosomal protein S6 kinase alpha-1 (Homo sapiens, UniProt Q15418); experiment: Inhibition of RSK1 domain 2 K2 site in human HeLa cells lysate pre incubated for 15 mins followed by ADP acyl phosphate probe addition and measured after 10 mins by LC-MS/MS analysis; assay type: subcellular
Ribosomal protein S6 kinase alpha-1, sequence (Q15418 whole entry, the tested form may be a part): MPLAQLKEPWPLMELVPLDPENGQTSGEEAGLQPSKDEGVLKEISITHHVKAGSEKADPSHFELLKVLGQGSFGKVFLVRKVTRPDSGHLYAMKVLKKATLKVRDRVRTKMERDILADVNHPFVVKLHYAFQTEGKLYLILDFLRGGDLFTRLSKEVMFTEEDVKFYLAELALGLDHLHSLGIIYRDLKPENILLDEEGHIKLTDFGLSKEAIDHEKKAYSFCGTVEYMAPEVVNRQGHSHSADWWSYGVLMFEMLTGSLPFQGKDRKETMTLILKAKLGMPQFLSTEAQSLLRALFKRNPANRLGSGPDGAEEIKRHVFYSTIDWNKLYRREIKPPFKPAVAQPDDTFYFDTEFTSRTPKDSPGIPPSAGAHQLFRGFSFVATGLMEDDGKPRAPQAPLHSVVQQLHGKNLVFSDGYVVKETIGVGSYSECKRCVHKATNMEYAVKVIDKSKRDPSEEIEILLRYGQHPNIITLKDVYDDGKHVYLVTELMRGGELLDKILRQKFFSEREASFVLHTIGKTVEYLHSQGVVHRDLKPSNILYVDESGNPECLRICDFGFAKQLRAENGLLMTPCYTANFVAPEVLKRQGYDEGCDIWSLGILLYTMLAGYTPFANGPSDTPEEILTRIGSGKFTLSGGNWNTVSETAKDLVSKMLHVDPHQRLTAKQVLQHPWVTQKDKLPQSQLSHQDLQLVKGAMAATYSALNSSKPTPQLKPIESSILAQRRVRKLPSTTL

[7] = target: Acylglycerol kinase, mitochondrial (Homo sapiens, UniProt Q53H12); experiment: Inhibition of AGK in human HeLa cells lysate pre incubated for 15 mins followed by ATP acyl phosphate probe addition and measured after 10 mins by LC-MS/MS analysis; assay type: subcellular
Outline: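 HeLa cell lysates (5 mg/mL total protein) were preincubated with inhibitor at 0, 0.8, 2, 10 or 50 μM for 15 min. ATP or ADP acylphosphate probe was then added (5 μM final) for 10 min, and reactions were stopped with urea. Up to four fragment ions per kinase probe-peptide were quantified by targeted MS. % inhibition was taken relative to untreated lysate. Run in duplicate.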

[8] = target: T2, Phosphatidylinositol 5-phosphate 4-kinase type-2 alpha (Homo sapiens) (UniProt P48426); experiment: Inhibition of PIP5K2A LIP site in human HeLa cells lysate at 50 uM pre incubated for 15 mins followed by ADP acyl phosphate probe addition and measured after 10 mins by LC-MS/MS analysis relative to control; assay type: subcellular; settings: time 25.0 min
T2 sequence (whole entry): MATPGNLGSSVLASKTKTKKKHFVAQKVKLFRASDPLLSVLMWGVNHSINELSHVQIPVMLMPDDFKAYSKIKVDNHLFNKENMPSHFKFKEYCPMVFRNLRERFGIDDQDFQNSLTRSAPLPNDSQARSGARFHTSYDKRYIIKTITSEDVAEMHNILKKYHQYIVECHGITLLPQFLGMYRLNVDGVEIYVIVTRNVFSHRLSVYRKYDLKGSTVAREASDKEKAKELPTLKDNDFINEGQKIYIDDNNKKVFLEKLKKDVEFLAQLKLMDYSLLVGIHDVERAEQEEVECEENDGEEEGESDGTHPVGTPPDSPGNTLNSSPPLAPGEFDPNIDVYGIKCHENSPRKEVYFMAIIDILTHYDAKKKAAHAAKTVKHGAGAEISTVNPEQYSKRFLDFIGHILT

[9] = target: T1, Serine/threonine-protein kinase Sgk3 (Homo sapiens); experiment: Inhibition of SGK3 in human HeLa cells lysate at 2 uM pre incubated for 15 mins followed by ATP acyl phosphate probe addition and measured after 10 mins by LC-MS/MS analysis relative to control; assay type: subcellular; settings: time 25.0 min
[10] = target: Ephrin type-B receptor 4 (Homo sapiens) (UniProt P54760); experiment: Inhibition of EphB4 in human HeLa cells lysate at 10 uM pre incubated for 15 mins followed by ATP acyl phosphate probe addition and measured after 10 mins by LC-MS/MS analysis relative to control; assay type: subcellular; settings: time 25.0 min
Ephrin type-B receptor 4 (Homo sapiens), sequence (P54760 whole entry): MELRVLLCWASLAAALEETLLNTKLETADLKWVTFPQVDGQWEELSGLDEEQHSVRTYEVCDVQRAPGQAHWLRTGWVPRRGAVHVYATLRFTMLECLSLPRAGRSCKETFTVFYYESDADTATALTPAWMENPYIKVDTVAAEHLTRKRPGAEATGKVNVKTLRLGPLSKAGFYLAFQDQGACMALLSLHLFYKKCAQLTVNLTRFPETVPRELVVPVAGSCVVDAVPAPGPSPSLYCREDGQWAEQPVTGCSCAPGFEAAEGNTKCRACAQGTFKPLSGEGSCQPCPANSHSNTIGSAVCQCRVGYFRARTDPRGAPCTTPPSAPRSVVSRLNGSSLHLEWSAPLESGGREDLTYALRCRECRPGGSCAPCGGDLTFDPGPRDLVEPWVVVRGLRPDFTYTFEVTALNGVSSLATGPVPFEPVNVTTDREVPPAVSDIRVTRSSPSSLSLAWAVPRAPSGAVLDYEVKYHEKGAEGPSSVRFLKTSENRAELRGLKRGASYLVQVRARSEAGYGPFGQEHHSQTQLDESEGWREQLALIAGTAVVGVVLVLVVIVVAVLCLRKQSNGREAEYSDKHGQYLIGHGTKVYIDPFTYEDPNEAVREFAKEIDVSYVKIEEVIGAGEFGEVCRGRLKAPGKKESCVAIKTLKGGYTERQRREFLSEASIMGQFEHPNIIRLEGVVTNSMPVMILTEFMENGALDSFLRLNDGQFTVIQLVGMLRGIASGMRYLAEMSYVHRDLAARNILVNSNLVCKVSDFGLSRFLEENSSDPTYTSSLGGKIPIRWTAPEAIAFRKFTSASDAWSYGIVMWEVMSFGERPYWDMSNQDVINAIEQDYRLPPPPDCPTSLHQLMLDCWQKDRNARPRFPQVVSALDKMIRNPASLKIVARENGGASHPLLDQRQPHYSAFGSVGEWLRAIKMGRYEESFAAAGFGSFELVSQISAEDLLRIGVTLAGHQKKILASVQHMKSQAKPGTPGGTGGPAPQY

[11] = target: Calcium/calmodulin-dependent protein kinase kinase 1 (Homo sapiens, UniProt Q8N5S9); experiment: Inhibition of CAMKK1 in human HeLa cells lysate pre incubated for 15 mins followed by ADP acyl phosphate probe addition and measured after 10 mins by LC-MS/MS analysis; assay type: subcellular
Calcium/calmodulin-dependent protein kinase kinase 1, sequence (Q8N5S9 whole entry, the tested form may be a part): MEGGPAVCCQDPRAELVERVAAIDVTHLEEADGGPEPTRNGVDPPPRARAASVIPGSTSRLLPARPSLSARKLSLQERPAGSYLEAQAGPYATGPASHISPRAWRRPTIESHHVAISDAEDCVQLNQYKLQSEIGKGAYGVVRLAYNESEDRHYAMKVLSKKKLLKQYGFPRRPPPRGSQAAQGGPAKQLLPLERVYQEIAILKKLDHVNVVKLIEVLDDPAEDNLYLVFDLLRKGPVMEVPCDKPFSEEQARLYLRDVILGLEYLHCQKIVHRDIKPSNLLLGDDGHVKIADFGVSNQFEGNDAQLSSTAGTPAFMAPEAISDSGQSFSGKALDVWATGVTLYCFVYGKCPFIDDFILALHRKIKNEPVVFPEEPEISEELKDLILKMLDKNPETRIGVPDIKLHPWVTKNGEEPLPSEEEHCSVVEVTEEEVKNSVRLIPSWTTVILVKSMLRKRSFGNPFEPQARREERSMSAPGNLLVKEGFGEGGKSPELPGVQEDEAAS
Outline: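 KiNativ profiling in HeLa lysate (5 mg/mL total protein). Lysate incubated 15 min with inhibitor at 50, 10, 2, 0.8 or 0 μM. ATP or ADP acylphosphate probe then added (5 μM final) and reacted 10 min. Reaction stopped with urea and analysed by targeted MS, using up to four fragment ions per kinase peptide-probe conjugate. % inhibition taken against untreated lysate. Run in duplicate.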

[12] = target: Mitogen-activated protein kinase 1 (Homo sapiens, UniProt P28482); experiment: Inhibition of ERK2 in human HeLa cells lysate pre incubated for 15 mins followed by ATP acyl phosphate probe addition and measured after 10 mins by LC-MS/MS analysis; assay type: subcellular
Mitogen-activated protein kinase 1, sequence (P28482 whole entry): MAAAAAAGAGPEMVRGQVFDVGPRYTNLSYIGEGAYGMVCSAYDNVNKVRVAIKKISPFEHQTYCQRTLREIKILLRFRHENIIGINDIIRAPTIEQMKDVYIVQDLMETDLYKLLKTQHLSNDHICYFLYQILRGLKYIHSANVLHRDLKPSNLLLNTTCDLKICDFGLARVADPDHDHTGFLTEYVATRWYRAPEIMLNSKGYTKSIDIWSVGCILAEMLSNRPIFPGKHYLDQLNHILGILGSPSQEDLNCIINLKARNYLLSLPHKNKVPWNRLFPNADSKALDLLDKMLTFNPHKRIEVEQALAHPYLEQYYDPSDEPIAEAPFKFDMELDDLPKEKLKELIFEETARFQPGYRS

[13] = target: Protein kinase C theta type (Homo sapiens, UniProt Q04759); experiment: Inhibition of PKCtheta in human HeLa cells lysate pre incubated for 15 mins followed by ATP acyl phosphate probe addition and measured after 10 mins by LC-MS/MS analysis; assay type: subcellular
Protein kinase C theta type, sequence (Q04759 whole entry): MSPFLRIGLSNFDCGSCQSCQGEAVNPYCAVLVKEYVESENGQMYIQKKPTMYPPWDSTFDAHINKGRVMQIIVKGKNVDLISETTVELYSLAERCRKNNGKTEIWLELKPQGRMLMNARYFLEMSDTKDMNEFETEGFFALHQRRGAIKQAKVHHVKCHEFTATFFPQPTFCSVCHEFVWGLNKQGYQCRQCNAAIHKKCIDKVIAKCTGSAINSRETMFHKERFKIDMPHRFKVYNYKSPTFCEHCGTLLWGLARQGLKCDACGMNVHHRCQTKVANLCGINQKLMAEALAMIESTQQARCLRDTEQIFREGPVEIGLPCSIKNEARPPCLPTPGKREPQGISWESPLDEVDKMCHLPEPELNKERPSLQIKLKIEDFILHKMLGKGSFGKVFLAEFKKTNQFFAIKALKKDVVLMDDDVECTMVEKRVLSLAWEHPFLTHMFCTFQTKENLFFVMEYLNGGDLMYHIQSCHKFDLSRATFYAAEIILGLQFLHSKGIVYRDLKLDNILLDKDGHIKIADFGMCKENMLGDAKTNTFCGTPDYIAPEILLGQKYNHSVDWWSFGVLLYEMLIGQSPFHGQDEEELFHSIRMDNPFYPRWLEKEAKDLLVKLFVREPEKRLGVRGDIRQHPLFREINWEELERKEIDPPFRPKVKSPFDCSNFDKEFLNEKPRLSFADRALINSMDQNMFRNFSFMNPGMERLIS

[14] = Inhibition of HGK/MINK/TNIK in human HeLa cells lysate at 50 uM pre incubated for 15 mins followed by ATP acyl phosphate probe addition and measured after 10 mins by LC-MS/MS analysis relative to control; settings: 25 min, condition cancer

Work on CCOc1cc(N2CCC(O)CC2)ccc1Nc1ncc2c(n1)N(C)c1ccccc1C(=O)N2C yielded an Activity [1] of 0.3 mg/dL, an inhibition [2] of 4.4% and an inhibition [3] of 4.4%. The inhibition [4] was -4.3%, the IC50 (RPS6KA1/RPS6KA2/RPS6KA3) was greater than 50 µM and the inhibition [5] was -2.2%. It also gave an IC50 [6] of 31 µM, an IC50 [7] greater than 50 µM and an inhibition [8] of 15.1%. It also gave an inhibition [9] of 15.9%, an inhibition [10] of -7.1% and an IC50 [11] greater than 50 µM. For the same compound, the IC50 [12] was greater than 50 µM, the IC50 [13] was greater than 50 µM and the inhibition at 50 µM [14] was -2.6%.
